Rows were chosen to be rich in hits. Some 2.3% of all compounds tested hit in one or more screens of this group.
TRPC6 activator = mouse TRPC6 channel activation; HEK293-TRPC6 membrane potential dye fluorescence; active compounds read high; Q61143; B-score at 10 µM; 310,000 tested, 0.13% active;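 active = B-score of the integrated fluorescence ratio above library mean plus 3 SD, and starting fluorescence ratio within library mean plus 5 SD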;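 also: higher score means more depolarization so channel activation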
Target sequence (Q61143 whole entry, looked up): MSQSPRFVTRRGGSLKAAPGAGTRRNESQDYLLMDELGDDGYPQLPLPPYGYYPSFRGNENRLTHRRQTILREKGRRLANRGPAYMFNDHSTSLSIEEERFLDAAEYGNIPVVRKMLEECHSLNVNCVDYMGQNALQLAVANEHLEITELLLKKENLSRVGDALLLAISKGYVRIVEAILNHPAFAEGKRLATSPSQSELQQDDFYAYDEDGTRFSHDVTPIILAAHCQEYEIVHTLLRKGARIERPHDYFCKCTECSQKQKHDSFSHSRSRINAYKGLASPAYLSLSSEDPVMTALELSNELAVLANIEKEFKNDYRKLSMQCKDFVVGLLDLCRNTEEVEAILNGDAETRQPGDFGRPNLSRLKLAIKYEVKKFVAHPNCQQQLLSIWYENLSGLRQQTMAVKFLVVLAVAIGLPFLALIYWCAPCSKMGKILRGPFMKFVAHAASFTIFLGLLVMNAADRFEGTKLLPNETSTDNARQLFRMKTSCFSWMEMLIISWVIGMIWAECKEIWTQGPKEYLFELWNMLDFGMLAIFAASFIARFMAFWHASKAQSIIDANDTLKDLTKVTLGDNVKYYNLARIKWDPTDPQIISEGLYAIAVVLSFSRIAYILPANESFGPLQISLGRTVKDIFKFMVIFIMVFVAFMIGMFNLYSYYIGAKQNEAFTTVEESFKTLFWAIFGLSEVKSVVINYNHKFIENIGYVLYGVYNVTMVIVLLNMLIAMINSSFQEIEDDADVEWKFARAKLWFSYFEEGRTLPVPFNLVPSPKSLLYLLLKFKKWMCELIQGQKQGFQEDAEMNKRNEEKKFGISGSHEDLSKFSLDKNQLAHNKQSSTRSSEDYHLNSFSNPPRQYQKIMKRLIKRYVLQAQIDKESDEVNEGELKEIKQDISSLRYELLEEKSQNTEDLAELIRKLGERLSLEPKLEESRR
TRPC6 inhibitor = mouse TRPC6 channel inhibition. HEK293-TRPC6, membrane potential dye, ACh-evoked depolarization; active compounds read low. 310,000 tested, 1.1% active. B-score at 10 µM;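 active = B-score under library mean minus 3 SD, initial fluorescence not abnormally high, positive integrated signal ratio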;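 also: B-score derived from integrated fluorescence ratio over the kinetic read; more negative B-score means stronger inhibition of depolarization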
TRPC4 act = opens the mouse TRPC4 cation channel | Q9QUQ5 | B-score at 10 µM | 310,000 tested, 0.49% active | HEK293 TRPC4beta/mu-opioid, Fluo4 calcium fluorescence; active compounds read high;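 active = B-score above 5 SD of library B-scores, and initial fluorescence ratio not above library mean plus 5 SD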;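 also: positive B-score marks a calcium rise read as TRPC4 activation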
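Test system: HEK293 cells stably co-expressing mouse TRPC4beta and mu-opioid receptor | Schedule: Fluo4 dye loading 45 min at room temperature, 110 s recording | Measured by: Kinetic Fluo4 calcium fluorescence, 5 s baseline at 1 Hz | Evaluation: B score of integrated ratio | Controls: Buffer (low) and maximal DAMGO (high)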
TRPC4 block = TRPC4 (mouse) channel inhibition. Q9QUQ5. HEK293 TRPC4beta/mu-opioid, DAMGO-evoked Fluo4 calcium flux; active compounds read low. B-score at 10 µM. 300,000 tested, 0.39% active. AID 2247;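 active = B-score over 3 SD under the library average, no early fluorescence shift, positive overall ratio signal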
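Test system – stable TRPC4beta/mu-opioid receptor HEK293 cells · Probe or stimulus – DAMGO, a submaximal dose followed by a maximal one · Dosing – one concentration per compound · Signal – Fluo4 calcium fluorescence by kinetic imaging, 5 s 1 Hz baseline · Evaluation – per-well B score of integrated baseline-normalized Fluo4 ratio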
TRPC4 PAM = TRPC4 (mouse) allosteric potentiation; B-score at 10 µM; 310,000 tested, 0.42% active; Q9QUQ5; HEK293 TRPC4beta/mu-opioid, DAMGO EC20, Fluo-4 Ca2+ flux; active compounds read high; AID 2227;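 active = B-score of calcium response area above 5 SD of library B-scores, with initial fluorescence ratio within 5 SD of library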
Hits are given with their value; . = inactive.

SMILES	TRPC6 activator	TRPC6 inhibitor	TRPC4 act	TRPC4 block	TRPC4 PAM
COc1ccc(C(CNc2ccc(C(F)(F)F)cn2)N(C)C)cc1OC (stereo unspecified)	.	.	.	-6	.
CCOC(=O)/C(=C\c1ccc(Cl)cc1)c1nc2sc(C)c(C)c2c(=O)[nH]1	.	.	.	.	11
COc1ccccc1C(=O)NC(=S)Nc1ccc(N2CCOCC2)c(Cl)c1	.	.	.	.	.
Cc1ccc(S(=O)(=O)/N=C2\C=C(Nc3cccc(C(=O)O)c3)C(=O)c3ccccc32)cc1	.	.	.	.	.
COc1cc(C2c3c(-c4ccccc4)n[nH]c3C(=O)N2c2ccccc2)ccc1O (stereo unspecified)	.	.	.	.	14
CCOC(=O)C1(CC2CCCCO2)CCN(Cc2cc3ccccc3[nH]2)CC1 (stereo unspecified)	.	.	273	.	.
COc1ccc(NC2=Nc3cccc4cccc2c34)cc1OC	.	.	.	.	.
CCC(C)n1nccc1NC(=O)C(C)Cl (stereo unspecified)	.	.	.	.	.
CCN1C(=O)c2cccc3c(S(=O)(=O)Nc4ccccc4OC)ccc1c23	.	.	76	.	.
COc1ccccc1C(=O)NNC1=C(C(=O)C(F)(F)F)CCC1	.	.	93	.	.
COc1cccc(CC2(CO)CCCN(Cc3ccc(-c4ccco4)cc3)C2)c1 (stereo unspecified)	.	.	.	.	.
Cc1ccc(C(=O)Nc2nccs2)s1	.	.	.	.	.
CC(NCc1cc(Br)ccc1OCC(=O)NCc1ccccc1)c1ccccc1 (stereo unspecified)	.	.	61	-8	.
Cc1ccc(/C=C/C(=O)NCCc2ccccc2)o1	.	.	.	.	.
CCOc1ccc(NC(=O)CN(C)C(=O)CCCOc2ccc(Br)cc2)cc1OCC	.	.	.	.	.
CCn1c(NC(=O)c2ccccc2)nc2ccccc21	.	.	.	.	.
CC1(C)CC(=O)c2c(O)cc(O)cc2O1	.	.	.	.	.
Cc1nc2scc(-c3ccccc3)c2c(=O)n1N=C1C=CC(=O)C=C1	.	.	.	-6	.
Cc1cc(OCCN2CCCC2)ccc1[N+](=O)[O-]	.	.	.	.	30
CN(C)CCCN(C(=O)CCOc1ccccc1)c1nc2c(F)cccc2s1	.	-5.1	.	.	.
NCCNC(=O)c1c(NC(=O)c2ccccc2)sc2c1CCCC2	.	.	175	.	.
Cc1cc(C)c(C(=O)Nc2ccc(S(=O)(=O)Nc3ccccn3)cc2)c(C)c1	.	.	.	.	.
CCC(C)(C)NC(=O)CN(C(=O)C(=O)Nc1ccc2c(c1)OCCO2)C1CC1	.	.	.	.	.
NC(=O)NC(=O)CSc1nc(C2CCCCC2)n(-c2ccccc2)n1	.	.	.	.	.
COc1ccc(O)c(C(=O)c2cnc3c(c2)c(=O)[nH]c(=O)n3C)c1	.	.	.	-6	.
SMILES	TRPC6 activator	TRPC6 inhibitor	TRPC4 act	TRPC4 block	TRPC4 PAM
COc1cccc(CC2(CO)CCCN(Cc3ccccc3-c3ccco3)C2)c1 (stereo unspecified)	.	.	43	-7	.
O=C(NCC1CCCO1)c1ccc(NC(=O)c2cccc(Br)c2)cc1 (stereo unspecified)	.	.	.	.	.
CN(C)CCN(C(=O)c1ccc2c(c1)CCCC2)c1nc2cc3c(cc2s1)OCCO3	.	.	.	.	.
CC(=O)Nc1cccc(C(=O)NCC2(N3CCCCC3)CCCCC2)c1	.	.	.	-6	.
Cc1ccccc1COc1ccc2oc(C)c(C(=O)O)c2c1	.	.	.	.	.
COc1ccc2oc(C(=O)Nc3nc4ccc(S(C)(=O)=O)cc4s3)c(C)c2c1	.	.	.	.	.
CCOC(=O)c1c(CC(C)C)csc1N	.	.	.	-6	.
Cn1c2ccccc2c(=O)c2c(=O)n(-c3ccccc3)c(-c3ccc(C(C)(C)C)cc3)nc21	.	.	.	.	21

Screening data as filed in PubChem.
